High-throughput results as filed in PubChem.
eIF4E 4G PPI: eIF4E–eIF4G protein interaction inhibitors, primary screen, biochemical, uHTS, TR-FRET, eIF4GI fragment. Eukaryotic translation initiation factor 4E (Mus musculus) + Eukaryotic translation …. TR-FRET eIF4E-eIF4GI(517-606) binding, 2 h. inhibition, % at 21.7 µM. 220,000 tested, 0.37% active. AID 782, 2007;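 active means inhibition above about 30%, limit read from the data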;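 further: 0% = full FRET control wells and 100% = background wells lacking eIF4GI fragment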
PKD1 inh: inhibitors of human PKD1 kinase, biochemical, fluorescence polarization; 200,000 tested, 0.056% active; Serine/threonine-protein kinase D1 (Homo sapiens), Q15139; inhibition, % (no concentration beside the values); PKD1 kinase fluorescence polarization assay
14-3-3 Bad PPI: inhibitors of 14-3-3 zeta/Bad binding, primary screen, biochemical, TR-FRET, bovine 14-3-3 zeta; 14-3-3 protein zeta/delta (Bos taurus), P63103; inhibition, % at 21.7 µM; TR-FRET 14-3-3zeta/Dy647-pBad peptide displacement, 1 h; AID 781, 2007; 220,000 tested, 0.71% active;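 active means inhibition above about 70%, limit read from the data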;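 further: 0% = full 14-3-3 plus peptide FRET controls and 100% = background without 14-3-3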
Target sequence (P63103 whole entry, looked up): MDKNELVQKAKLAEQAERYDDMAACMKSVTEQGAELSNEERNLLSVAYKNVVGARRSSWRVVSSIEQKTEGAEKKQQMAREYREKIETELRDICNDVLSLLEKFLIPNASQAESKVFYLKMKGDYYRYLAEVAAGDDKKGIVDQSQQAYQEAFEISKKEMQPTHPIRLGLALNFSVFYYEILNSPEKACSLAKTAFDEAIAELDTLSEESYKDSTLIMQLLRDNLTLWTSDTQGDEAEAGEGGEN
EBV gp42 block: Epstein-Barr virus gp42 inhibitors, primary screen, biochemical, uHTS, fluorescence polarization; Fluorescence polarization binding assay, mP read-out; 220,000 tested, 0.42% active; AID 1085, 2008; inhibition, % (tested at 21.74 µM); Glycoprotein 42 (Epstein-Barr virus (strain AG876)), Q1HVG2
Target sequence (Q1HVG2 whole entry, looked up): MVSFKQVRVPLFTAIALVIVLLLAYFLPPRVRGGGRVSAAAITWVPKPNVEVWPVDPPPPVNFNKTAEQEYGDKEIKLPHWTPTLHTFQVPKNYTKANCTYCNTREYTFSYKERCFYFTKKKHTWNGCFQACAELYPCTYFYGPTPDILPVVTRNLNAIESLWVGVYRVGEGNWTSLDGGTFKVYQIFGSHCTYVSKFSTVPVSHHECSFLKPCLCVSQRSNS
RBBP9 inhibitor: human RBBP9 inhibitors, primary screen, biochemical, fluorescence polarization, FP-Rh probe, HTS; recombinant RBBP9; inhibition, % at 7.94 µM; 220,000 tested, 0.2% active; AID 1515, 2009;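 active means inhibition above the campaign mean of all tested compounds plus 3 SD, cut at about 14% in these data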;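 further: plate controls were DMSO wells with RBBP9 for no effect and wells lacking RBBP9 protein for full effect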
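Measured by – fluorescence polarization · Test system – RBBP9 protein · Input – 2.5 µM RBBP9 dispensing solution, before mixing · Measure – percent inhibition from mP, scaled between DMSO and no-protein wells · Benchmarks – DMSO-treated enzyme wells and wells lacking RBBP9 · Times – preincubation 30 min plus labeling 45 min at 25 °C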
The depositor's hits bear a star; nt = not tested or not shown; [ ] = remark or other dose. Hits are enriched below; roughly 1.6% of the tested compounds scored in any of these assays. Unless noted, no stated cut-off is given here; in the data, active means inhibition above about 50%; inactive means the rest.

SMILES	eIF4E 4G PPI	PKD1 inh	14-3-3 Bad PPI	EBV gp42 block	RBBP9 inhibitor
CC1CCc2cc(F)ccc2N1C(=O)C12CCC(C)(C(=O)O1)C2(C)C (stereo unspecified)	2	3	92*	3	1
Cc1ccc(-n2cccc2/C=C2\C(=N)N3N=C(c4ccco4)SC3=NC2=O)cc1	56*	-5	74*	67*	-12
O=C1C2CC=C(Cl)CC2C(=O)N1CCCCCCN1C(=O)C2CC=C(Cl)CC2C1=O (stereo unspecified)	13	4	11	63*	-2
Cc1ccc(C2=N/C(=C\c3c(C)nn(-c4ccccc4)c3N3CCCC3)C(=O)O2)cc1	-4	-16	5	93*	-3
Cc1ccc(S(=O)(=O)N(C)C)cc1NC(=O)C1CCCCC1	0	nt	3	-6	-14
O=C(CN1CCN(c2ccc(F)cc2)CC1)NCC1CCCO1 (stereo unspecified)	13	3	-10	-1	-8
O=Cc1cccn1-c1cccc([N+](=O)[O-])c1	-4	4	-15	-10	5
C=CCN=C1SC(C)(C)C(=O)N1S(=O)(=O)c1ccc(C)cc1	1	7	95*	-9	4
Nc1nc2c(s1)CCc1c-2cnn1-c1ccccc1	39*	2	0	-18	11
Cc1ccc(C(=O)c2c[nH]c(C(=O)NCc3cccnc3)c2)cc1	1	13	-7	6	-3
O=C(NC1(C(F)(F)F)N=C2SCCN2C1=O)c1ccccc1F (stereo unspecified)	1	nt	-7	-8	1
Cc1ccc(S(=O)(=O)Nc2cc(C(F)(F)F)ccc2N2CCOCC2)c(C)c1	13	-2	-4	-9	-5
Cc1ccc(Cl)cc1Nc1nc(-c2sc(NC(=O)c3ccccc3)nc2C)cs1	15	-5	83*[fluorescence artefact?]	5	4
CCc1c(C)sc(NC(=O)OC)c1C(N)=O	3	5	-7	-13	-1
O=C1C(=O)N(Cc2ccco2)C(c2cccs2)/C1=C(\O)c1cccc([N+](=O)[O-])c1 (stereo unspecified)	4	nt	-1	-11	-7
CCCCNC(=O)C1CCN(C/C(C)=C/c2ccccc2)CC1	-2	-9	71*	-9	-5
Cc1cc(N2CCN(C)CC2)nc2ccc(NC(=O)c3ccccc3F)cc12	1	-1	-5	-5	-9
Cc1cc(C)n2ncc(S(=O)(=O)c3ccccc3)c2n1	-1	-2	-5	3	-11
CCc1nc(N2CCN(Cc3ccc4c(c3)OCO4)CC2)c2oc3ccccc3c2n1	8	-2	80*	-8	-12
CCOc1ccccc1Nc1nc(-c2sc(NC(=O)c3ccccc3)nc2C)cs1	-17	-14	40	0	-6
COc1ccc(N=Cc2cc(Cc3ccccc3Cl)cc([N+](=O)[O-])c2O)cc1OC	22	-3	22	104*	1
COc1ccccc1N1CCN(CCCCOc2cccc3ccccc23)CC1	-1	17	29	-1	-5
Cc1ccsc1C1C(C#N)=C(N)N(N(C)C)C2=C1C(=O)CC(C)(C)C2 (stereo unspecified)	1	-2	0	6	4
O=C1CCN2C=Nc3cccc4ccc1c2c34	4	36	-4	137*	-5
CCc1nc(N[C@H](C(=O)O)C(C)C)c2oc3ccccc3c2n1	-4	nt	5	4	-2
SMILES	eIF4E 4G PPI	PKD1 inh	14-3-3 Bad PPI	EBV gp42 block	RBBP9 inhibitor
CN(c1ncc(C(F)(F)F)cc1Cl)N1C(=O)c2cccc(N)c2C1=O	2	4	-6	57*	-6
CCc1nc(NC(C)C)c2oc3ccccc3c2n1	2	-3	76*	4	-4
CN1CCN(c2nc(-c3ccc(Cl)s3)cs2)CC1	0	-1	5	-12	-6
CCOC(=O)c1c(C)[nH]c(C(=O)CSc2nnc(-c3ccncc3)n2CC)c1C	1	5	6	13	-1
COc1ccc(S(=O)(=O)N2CCC(C(=O)NCc3cccc(OC)c3)CC2)cc1	47*	-1	-3	-15	-5
COCCCNC(=O)c1ccc2c3c(onc13)-c1ccccc1C2=O	1	nt	0	184*	2
COc1ccccc1N1CCN(Cc2cccs2)CC1	nt	2	nt	-22	-3
COc1ccccc1NC(=O)c1c(N=Cc2cccc([N+](=O)[O-])c2)cnn1C	46*	nt	-2	-3	-6
CCOc1ccc(C(C)NC(=O)Nc2ccccc2C(=O)OC)cc1 (stereo unspecified)	-10	1	-5	-3	-4
CCc1nc(Nc2ccc3c(c2)OCO3)c2oc3ccccc3c2n1	-2	-8	70*[fluorescence artefact?]	-8	3
Cc1c(-n2cccc2C=O)cccc1[N+](=O)[O-]	86*	1	-5	-6	2
Cn1ncc(N=Cc2ccccc2)c1C(=O)Nc1cccc(Cl)c1	-17	-12	2	-2	-7
Cc1ccc(NC(=O)C(Nc2cccc(C)c2)c2ccccc2)cc1 (stereo unspecified)	-3	0	-4	-37	-6
Cc1cc(-c2ccccc2)nc(=O)[nH]1	12	-4	74*	2	-8
Cc1ccccc1Nc1nc(N)nc(CSc2nnnn2-c2ccccc2)n1	-1	-19	-5	2	-1
CCS(=O)(=O)c1ccc2oc(Nc3ccc(C(C)C)cc3)nc2c1	44*	3	33	-8	-4
CCN1C(=O)/C(=C\N(C)C)S/C1=N\S(=O)(=O)c1ccccc1	-4	-8	92*	-3	-2
Cc1ccc(CNC(=O)CCS(=O)(=O)c2ccc(Br)cc2)cc1	4	-3	96*	18	2
COc1ccccc1N1C(=O)c2cccc3c(C(=O)O)ccc(c23)C1=O	4	0	44	-24	-9
CCCCc1nc2cc(Cl)ccc2o1	1	8	-1	-3	-1
CC(=O)Nc1ccc(N2CCCCC2)c(C(=O)Nc2cccc(C)c2)c1	43*	-4	2	-17	-5
COCCCNC(=O)c1ccccc1Oc1ccccc1	-3	-2	-4	-14	-7
COC(=O)c1ccccc1SC(CC(=O)c1ccccc1)c1ccc(F)cc1 (stereo unspecified)	4	nt	2	-15	-6
CN(C)c1ccnc(Nc2ccccc2)c1C#N	2	1	-17	-8	0
CSc1nc2nc(-c3ccccc3)cc(=O)n2[nH]1	-8	-8	79*	8	-2
